Results taken from ChEMBL document CHEMBL3585317, “Structures and Biological Evaluations of Agelasines Isolated from the Okinawan Marine Sponge Agelas nakamurai” (J Nat Prod, 2015).
pIC50: −log10 of the molar value. Structures can show the parent of a compound that is named as a salt. Calls of active or inactive are those of the source. The rule behind the calls is not given here.

Columns and labels:
[1] = system: Mycolicibacterium smegmatis; test: Antimycobacterial activity against Mycobacterium smegmatis NBRC 3207 assessed as inhibition zone at 10 ug/disc after 2 days incubation by paper disc method; format: functional; conditions: for zone of inhibition at 10 µg/disc: NBRC 3207, 48 h, read-out: IZ
Method in brief: (§1)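 Disc diffusion: strain grown in Middlebrook 7H9 broth (0.05% polysorbate 80, 0.5% glycerol, 10% OADC) 2 days at 37 °C, adjusted to 1.0 × 10^6 CFU/mL, spread on same medium with 1.5% agar. Sample in CH3OH dried onto 6 mm filter disc, placed on plate, 2 days at 37 °C. Controls: streptomycin sulfate 5 μg/disc, CH3OH.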

[2] = system: Mycolicibacterium smegmatis; test: Antimycobacterial activity against Mycobacterium smegmatis NBRC 3207 assessed as inhibition zone at 20 ug/disc after 2 days incubation by paper disc method; format: functional; conditions: NBRC 3207, 48 h, read-out: IZ; method in brief: as §1
[3] = molecular target: T1, Tyrosine-protein phosphatase non-receptor type 1 (Homo sapiens, UniProt P18031); test: Inhibition of human recombinant PTP1B using pNPP as substrate assessed as rate of hydrolysis incubated for 10 mins prior to substrate addition measured after 30 mins by microplate reader analysis
T1 sequence (P18031 whole entry): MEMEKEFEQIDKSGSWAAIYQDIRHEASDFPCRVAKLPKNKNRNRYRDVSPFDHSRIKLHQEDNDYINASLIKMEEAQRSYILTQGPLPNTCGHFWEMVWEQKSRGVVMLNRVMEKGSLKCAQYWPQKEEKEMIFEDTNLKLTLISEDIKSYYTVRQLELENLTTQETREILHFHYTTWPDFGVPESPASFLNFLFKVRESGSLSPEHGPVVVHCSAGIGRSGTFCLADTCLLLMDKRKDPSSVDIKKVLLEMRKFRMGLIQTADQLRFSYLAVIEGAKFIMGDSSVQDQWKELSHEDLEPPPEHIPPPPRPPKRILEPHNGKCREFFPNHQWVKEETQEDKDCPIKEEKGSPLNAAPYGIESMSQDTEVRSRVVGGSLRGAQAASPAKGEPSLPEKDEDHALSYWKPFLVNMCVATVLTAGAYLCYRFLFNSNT

[4] = Cytotoxicity against human HuH7 cells after 72 hrs by WST1 assay; format: functional, cell-based; conditions: Huh-7, 72 h
Method in brief: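 1 × 10^4 cells/well seeded, cultured overnight, then exposed to compound 72 h; vehicle control 0.1% EtOH. WST-1 reagent (0.5 mM WST-1, 0.02 mM 1-methoxy-5-methylphenazinium methylsulfate) added, 60 min at 37 °C. Viability = treated/control absorbance × 100%.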

[5] = Cytotoxicity against human EJ1 cells after 72 hrs by WST1 assay; format: functional, cell-based; conditions: EJ1, 72 h
Method in brief: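 1 × 10^4 cells/well seeded, cultured overnight, then exposed to compound 72 h; vehicle control 0.1% EtOH. WST-1 reagent (0.5 mM WST-1, 0.02 mM 1-methoxy-5-methylphenazinium methylsulfate) added, 60 min at 37 °C. Absorbance 438 nm (reference 620 nm). Viability = treated/control absorbance × 100%.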

Compound	pIC50 [3]	zone of inhibition at 10 µg/disc [1] [mm]	zone of inhibition at 20 µg/disc [2] [mm]	pIC50 [4]	pIC50 [5]	growth inhibition (GI) [1]
CC1=CC(=O)C[C@@H]2[C@@](C)(CC/C(C)=C/C[n+]3cn(C)c4ncnc(N)c43)[C@H](C)CC[C@@]12C	< 4.64			< 4.30	< 4.30	
CC1=CCC[C@H](C)[C@@]1(C)CCC(C)(O)CCC/C(C)=C/C[n+]1cn(C)c2ncnc(N)c21 (stereo partly specified)	< 4.64		10	< 4.30	< 4.30	
CC1=CC(=O)C[C@H]2[C@](C)(CC/C(C)=C/C[n+]3cn(C)c4ncnc(N)c43)[C@@H](C)CC[C@@]12C	< 4.64			< 4.30	< 4.30	inactive
CC1=CCC[C@@H]2[C@@](C)(CC/C(C)=C/Cn3c[n+](C)c4ncnc(N)c43)[C@H](C)CC[C@@]12C [AGELASINE B]	< 4.62	12	15	4.66	4.72	
CC1=CCC[C@H]2[C@](C)(CC/C(C)=C/Cn3c[n+](C)c4ncnc(N)c43)[C@@H](C)CC[C@@]12C [AGELASINE A]	< 4.62	12	14	< 4.30	4.38	
COc1cccc2c1C(=O)c1c(O)c3c(c(O)c1C2=O)C[C@@](O)(C(=O)CO)C[C@@H]3O[C@H]1C[C@H](N)[C@H](O)[C@H](C)O1 [DOXORUBICIN]					7.64	
CN[C@@H]1[C@H](O[C@H]2[C@H](O[C@H]3[C@H](O)[C@@H](O)[C@H](N=C(N)N)[C@@H](O)[C@@H]3N=C(N)N)O[C@@H](C)[C@]2(O)C=O)O[C@@H](CO)[C@H](O)[C@H]1O [STREPTOMYCIN SULFATE]		30				
C=C1CC[C@@H]2C(C)(C)CCC[C@@]2(C)[C@@H]1CC/C(C)=C/Cn1c[n+](C)c2ncnc(N)c21 [AGELASINE D]	< 4.62	14	18	4.44	4.72	

Now from value to molecule, other results behind:

pIC50 [3]	Compound	zone of inhibition at 10 µg/disc [1] [mm]	zone of inhibition at 20 µg/disc [2] [mm]	pIC50 [4]	pIC50 [5]	growth inhibition (GI) [1]
< 4.62	CC1=CCC[C@H](C)[C@@]1(C)CC/C(C)=C/CC/C(C)=C/Cn1c[n+](C)c2ncnc(N)c21 [AGELINE A]	14	20	4.62	4.80	
< 4.72	C/C(=C\Cn1c[n+](C)c2ncnc(N)c21)CC[C@]1(C)[C@@H](C)CC[C@@]2(C)C(COC(=O)c3ccc[nH]3)=CCC[C@@H]12 [AGELINE B]	9	12	< 4.30	< 4.30	
< 4.62	C=C1CCCC(C)(C)[C@H]1CC/C(C)=C/CC/C(C)=C/C[n+]1cn(C)c2ncnc(N)c21	10	14	< 4.30	< 4.30	
4.82	C/C(=C\Cn1c[n+](C)c2ncnc(N)c21)CC[C@]1(C)[C@@H](C)CC[C@@]2(C)C(COC(=O)c3cc(Br)c[nH]3)=CCC[C@@H]12	10	12	4.59	4.74	
< 4.64	CC1=CC(=O)C[C@H](C)[C@@]1(C)CC/C(C)=C/CC/C(C)=C/C[n+]1cn(C)c2ncnc(N)c21			< 4.30	< 4.30	
